Reference: ChEMBL document CHEMBL3244034, “Semisynthetic cephalosporins. Synthesis and structure-activity relationships of 7-(1-pyrryl)- and 7-(1-indolyl)acetamidocephalosporin derivatives” (1978)
≈ marks a conversion by molar mass, not a printed value. Calls of active or inactive are those of the source. The calls are words filed in the database; no cut-off is given here.

Key:
[1] = tested on: Staphylococcus aureus; test: Antibacterial activity against benzylpenicillin-resistant Staphylococcus aureus after 17 hrs by serial two fold dilution method; assay type: functional
Method in brief: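 Agar dilution MIC. Compound was serially diluted twofold in Mueller-Hinton agar. The surface was inoculated with a diluted 18-24-h broth culture […]. Plates were incubated 17 h at 37 °C. MIC was taken as the lowest concentration giving complete or virtually complete inhibition of visible growth.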

[2] = tested on: Staphylococcus aureus; test: Antibacterial activity against Staphylococcus aureus after 17 hrs by serial two fold dilution method; assay type: functional
Method in brief: (§1)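 Agar dilution MIC: compound serially diluted twofold in Mueller-Hinton agar. Plate surfaces were inoculated with a suitably diluted 18-24-h broth culture and incubated 17 h at 37 °C. MIC was read as the lowest concentration giving complete or virtually complete inhibition of visible growth.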

[3] = tested on: Staphylococcus epidermidis; test: Antibacterial activity against Staphylococcus epidermidis after 17 hrs by serial two fold dilution method; assay type: functional; method in brief: as §1
[4] = tested on: Enterococcus faecalis; test: Antibacterial activity against Staphylococcus faecalis after 17 hrs by serial two fold dilution method; assay type: functional; method in brief: as §1
[5] = tested on: Streptococcus pneumoniae; test: Antibacterial activity against Streptococcus pneumoniae after 17 hrs by serial two fold dilution method; assay type: functional; method in brief: as §1
[6] = tested on: Streptococcus pyogenes; test: Antibacterial activity against Streptococcus pyogenes after 17 hrs by serial two fold dilution method; assay type: functional; method in brief: as §1
[7] = tested on: Klebsiella aerogenes; test: Antibacterial activity against Enterobacter aerogenes after 17 hrs by serial two fold dilution method; assay type: functional
[8] = tested on: Escherichia coli; test: Antibacterial activity against Escherichia coli after 17 hrs by serial two fold dilution method; assay type: functional; method in brief: as §1
[9] = tested on: Klebsiella pneumoniae; test: Antibacterial activity against Klebsiella pneumoniae after 17 hrs by serial two fold dilution method; assay type: functional; method in brief: as §1
[10] = tested on: Proteus mirabilis; test: Antibacterial activity against Proteus mirabilis after 17 hrs by serial two fold dilution method; assay type: functional; method in brief: as §1
[11] = tested on: Proteus vulgaris; test: Antibacterial activity against Proteus vulgaris after 17 hrs by serial two fold dilution method; assay type: functional; method in brief: as §1
[12] = tested on: Providencia stuartii; test: Antibacterial activity against Providencia stuartii after 17 hrs by serial two fold dilution method; assay type: functional; method in brief: as §1
[13] = tested on: Pseudomonas aeruginosa; test: Antibacterial activity against Pseudomonas aeruginosa after 17 hrs by serial two fold dilution method; assay type: functional; method in brief: as §1
[14] = tested on: Salmonella; test: Antibacterial activity against Salmonella schottmuelleri after 17 hrs by serial two fold dilution method; assay type: functional; method in brief: as §1
[15] = tested on: Staphylococcus aureus; test: Antibacterial activity against benzylpenicillin-resistant Staphylococcus aureus infected in sc dosed CD1 mouse assessed as host survival administered 1 and 4 hrs after infection measured on day 4; assay type: functional
Method in brief: (§2)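 Male albino CD-1 mice, 20 (± 1) g, infected intraperitoneally with a bacterial suspension giving uniformly lethal infection. Groups of ten mice were treated subcutaneously with antibiotic at 1 and 4 h post-infection. Survival over 4 days was recorded.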

[16] = tested on: Escherichia coli; test: Antibacterial activity against Escherichia coli infected in sc dosed CD1 mouse assessed as host survival administered 1 and 4 hrs after infection measured on day 4; assay type: functional; method in brief: as §2
[17] = tested on: Klebsiella pneumoniae; test: Antibacterial activity against Klebsiella pneumoniae infected in sc dosed CD1 mouse assessed as host survival administered 1 and 4 hrs after infection measured on day 4; assay type: functional; method in brief: as §2
[18] = tested on: Proteus mirabilis; test: Antibacterial activity against Proteus mirabilis infected in sc dosed CD1 mouse assessed as host survival administered 1 and 4 hrs after infection measured on day 4; assay type: functional; method in brief: as §2
[19] = tested on: Salmonella; test: Antibacterial activity against Salmonella schottmuelleri infected in sc dosed CD1 mouse assessed as host survival administered 1 and 4 hrs after infection measured on day 4; assay type: functional; method in brief: as §2
[20] = tested on: Neisseria gonorrhoeae; test: Antibacterial activity against Neisseria gonorrhoeae after 17 hrs by serial two fold dilution method; assay type: functional, organism-based
[21] = tested on: Haemophilus influenzae; test: Antibacterial activity against Haemophilus influenzae after 17 hrs by serial two fold dilution method; assay type: functional, organism-based
[22] = tested on: Bacteroides fragilis; test: Antibacterial activity against Bacteroides fragilis after 17 hrs by serial two fold dilution method; assay type: functional, organism-based
[23] = tested on: Fusobacterium varium; test: Antibacterial activity against Fusobacterium varium after 17 hrs by serial two fold dilution method; assay type: functional, organism-based
[24] = tested on: Streptococcus pyogenes; test: Antibacterial activity against Streptococcus pyogenes infected in po dosed CD1 mouse assessed as host survival administered 1 and 4 hrs after infection measured on day 4; assay type: functional
[25] = tested on: Enterobacter cloacae; test: Antibacterial activity against Enterobacter cloacae after 17 hrs by serial two fold dilution method; assay type: functional

Cc1nnc(SCC2=C(C(=O)O)N3C(=O)[C@@H](NC(=O)Cn4cnnn4)[C@H]3SC2)s1 [CEFAZOLIN]
MIC [1]: 0.4 µg/mL (≈ 0.88 µM)
MIC [2]: 0.2 µg/mL (≈ 0.44 µM)
MIC [3]: 0.8 µg/mL (≈ 1.76 µM)
MIC [4]: > 100 µg/mL
MIC [5]: 0.1 µg/mL (≈ 0.22 µM)
MIC [6]: 0.1 µg/mL (≈ 0.22 µM)
MIC [7]: > 50 µg/mL
MIC [8]: 0.8 µg/mL (≈ 1.76 µM)
MIC [9]: 1.6 µg/mL (≈ 3.52 µM)
MIC [10]: 6.2 µg/mL (≈ 13.6 µM)
MIC [11]: > 100 µg/mL
MIC [12]: > 50 µg/mL
MIC [13]: > 100 µg/mL
MIC [14]: 1.6 µg/mL (≈ 3.52 µM)
ED50 [15]: 22 mg/kg
ED50 [16]: 0.6 mg/kg
ED50 [17]: 42 mg/kg
ED50 [18]: 79 mg/kg
ED50 [19]: 2.2 mg/kg
Activity [20]: inactive
Activity [21]: inactive
Activity [22]: inactive
Activity [23]: inactive
ED50 [24]: 1.8 mg/kg

CC(=O)OCC1=C(C(=O)O)N2C(=O)[C@@H](NC(=O)Cc3cccs3)[C@H]2SC1 [CEPHALOTHIN]
MIC [1]: 0.4 µg/mL (≈ 1.01 µM)
MIC [2]: 0.1 µg/mL (≈ 0.252 µM)
MIC [3]: 0.4 µg/mL (≈ 1.01 µM)
MIC [4]: 100 µg/mL (≈ 252 µM)
MIC [5]: 0.1 µg/mL (≈ 0.252 µM)
MIC [6]: 0.1 µg/mL (≈ 0.252 µM)
MIC [7]: > 50 µg/mL
MIC [25]: > 100 µg/mL
MIC [8]: 6.2 µg/mL (≈ 15.6 µM)
MIC [9]: 3.1 µg/mL (≈ 7.82 µM)
MIC [10]: 6.2 µg/mL (≈ 15.6 µM)
MIC [11]: > 100 µg/mL
MIC [12]: 100 µg/mL (≈ 252 µM)
MIC [13]: > 100 µg/mL
MIC [14]: 0.8 µg/mL (≈ 2.02 µM)

Cc1nnc(SCC2=C(C(=O)O)N3C(=O)[C@@H](NC(=O)Cn4cccc4C=O)[C@H]3SC2)s1
MIC [1]: 0.8 µg/mL (≈ 1.67 µM)
MIC [2]: 0.4 µg/mL (≈ 0.834 µM)
MIC [3]: 1.6 µg/mL (≈ 3.34 µM)
MIC [4]: > 100 µg/mL
MIC [5]: 0.2 µg/mL (≈ 0.417 µM)
MIC [6]: 0.2 µg/mL (≈ 0.417 µM)
MIC [7]: > 100 µg/mL
MIC [25]: > 100 µg/mL
MIC [8]: 50 µg/mL (≈ 104 µM)
MIC [9]: 50 µg/mL (≈ 104 µM)
MIC [10]: 100 µg/mL (≈ 209 µM)
MIC [11]: > 100 µg/mL
MIC [12]: > 100 µg/mL
MIC [13]: > 100 µg/mL
MIC [14]: 12.5 µg/mL (≈ 26.1 µM)

CC1=C(C(=O)O)N2C(=O)[C@@H](NC(=O)Cn3ccc4ccccc43)[C@H]2SC1
MIC [1]: 3.1 µg/mL (≈ 8.35 µM)
MIC [2]: 1.6 µg/mL (≈ 4.31 µM)
MIC [3]: 6.2 µg/mL (≈ 16.7 µM)
MIC [4]: > 100 µg/mL
MIC [5]: 1.6 µg/mL (≈ 4.31 µM)
MIC [6]: 0.8 µg/mL (≈ 2.15 µM)
MIC [7]: > 100 µg/mL
MIC [25]: > 100 µg/mL
MIC [8]: > 100 µg/mL
MIC [9]: > 100 µg/mL
MIC [10]: > 100 µg/mL
MIC [11]: > 100 µg/mL
MIC [12]: > 100 µg/mL
MIC [13]: > 100 µg/mL
MIC [14]: > 100 µg/mL

CCOC(=O)C(C(=O)N[C@@H]1C(=O)N2C(C(=O)O)=C(COC(C)=O)CS[C@H]12)n1cccc1 (stereo partly drawn)
MIC [1]: 6.2 µg/mL (≈ 13.7 µM)
MIC [2]: 1.6 µg/mL (≈ 3.54 µM)
MIC [3]: 3.1 µg/mL (≈ 6.87 µM)
MIC [4]: > 100 µg/mL
MIC [5]: 0.4 µg/mL (≈ 0.886 µM)
MIC [6]: 0.4 µg/mL (≈ 0.886 µM)
MIC [7]: 25 µg/mL (≈ 55.4 µM)
MIC [25]: 25 µg/mL (≈ 55.4 µM)
MIC [8]: 25 µg/mL (≈ 55.4 µM)
MIC [9]: 25 µg/mL (≈ 55.4 µM)
MIC [10]: 50 µg/mL (≈ 111 µM)
MIC [11]: > 100 µg/mL
MIC [12]: 12.5 µg/mL (≈ 27.7 µM)
MIC [13]: > 100 µg/mL
MIC [14]: 25 µg/mL (≈ 55.4 µM)

Cn1nnnc1SCC1=C(C(=O)O)N2C(=O)[C@@H](NC(=O)Cn3ccc4ccccc43)[C@H]2SC1
MIC [1]: 0.2 µg/mL (≈ 0.412 µM)
MIC [2]: 0.1 µg/mL (≈ 0.206 µM)
MIC [3]: 0.4 µg/mL (≈ 0.824 µM)
MIC [4]: > 100 µg/mL
MIC [6]: 0.05 µg/mL (≈ 0.103 µM)
MIC [7]: 50 µg/mL (≈ 103 µM)
MIC [25]: 50 µg/mL (≈ 103 µM)
MIC [8]: 12.5 µg/mL (≈ 25.7 µM)
MIC [9]: 12.5 µg/mL (≈ 25.7 µM)
MIC [10]: 50 µg/mL (≈ 103 µM)
MIC [11]: > 100 µg/mL
MIC [12]: 25 µg/mL (≈ 51.5 µM)
MIC [13]: > 100 µg/mL
MIC [14]: 6.2 µg/mL (≈ 12.8 µM)
